In the library only some 3.5% were active in any assay of this set; here they are far more common.
RGS4 block = inhibitors of human RGS4; P49798; HEK293 M3R/RGS4 inducible, Fluo-4 calcium flux; stronger effect = higher value; triggered by carbachol at its EC20; B-score at 10 µM; actives 0.45% (n = 310,000); AID 463165;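 active = B-score, a plate-corrected calcium signal, over three deviations above library mean, with baseline fluorescence within five deviations of library mean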;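 note: RGS4 expression induced by doxycycline in cells with stable M3 receptor; B-score is computed from the integrated fluorescence ratio over baseline after carbachol; higher B-score means a larger calcium signal and so more RGS4 inhibition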
Target sequence (P49798 whole entry, looked up): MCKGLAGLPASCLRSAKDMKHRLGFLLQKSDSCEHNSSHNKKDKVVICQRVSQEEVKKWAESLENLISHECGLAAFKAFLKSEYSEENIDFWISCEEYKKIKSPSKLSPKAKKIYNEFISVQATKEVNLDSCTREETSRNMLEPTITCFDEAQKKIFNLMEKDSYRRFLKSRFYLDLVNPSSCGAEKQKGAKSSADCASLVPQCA
MrgX1 PAM = human MrgX1 positive allosteric modulation, primary screen; MrgX1-HEK293, Fluo-4 calcium flux, FDSS; stronger effect = higher value; B-score at 10 µM; actives 0.63% (n = 310,000);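 active = plate-corrected calcium response at least 3 library SD above typical, normal starting fluorescence, not activating the receptor alone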;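 note: compound read alongside a low EC10 to EC30 dose of BAM8-22 agonist; peak minus trough fluorescence over baseline measured at the second addition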
Target sequence (Q96LB2 whole entry, looked up): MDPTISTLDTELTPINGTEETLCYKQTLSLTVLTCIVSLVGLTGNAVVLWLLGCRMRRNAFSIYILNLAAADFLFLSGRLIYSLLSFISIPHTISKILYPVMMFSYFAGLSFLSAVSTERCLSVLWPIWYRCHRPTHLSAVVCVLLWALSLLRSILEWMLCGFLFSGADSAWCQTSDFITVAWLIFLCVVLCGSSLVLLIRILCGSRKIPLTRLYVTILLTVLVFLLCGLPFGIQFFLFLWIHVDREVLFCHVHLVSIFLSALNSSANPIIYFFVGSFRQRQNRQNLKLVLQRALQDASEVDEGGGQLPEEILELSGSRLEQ
MrgX1 agonist = human MrgX1 receptor agonism, primary screen. MrgX1-HEK293 cells, Fluo-4 calcium fluorescence, agonist mode; stronger effect = higher value. B-score at 10 µM. actives 0.44% (n = 310,000);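 active = calcium response B-score plate-corrected fluorescence ratio at least 3 library SD, with starting fluorescence B-score inside 5 SD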
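Material: MrgX1-expressing HEK293 cells; input: 15,000 cells per well; doses: test compound given as first of three sequential additions; schedule: overnight plating before 1 h dye loading; technique: Fluo-4 NW calcium-flux fluorescence, kinetic read; evaluation: baseline-normalised fluorescence change ratio, B-scored; control set: plate-wise positive and negative controls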
MrgX1 antagonist = blocks BAM8-22 activation of human MrgX1 receptor; Q96LB2; MRGX1-HEK293 calcium flux, Fluo-4, BAM8-22 antagonism; stronger effect = lower value; B-score at 10 µM; actives 1.3% (n = 310,000);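 active = calcium-response B-score plate-corrected more than 3 library SD below zero, starting fluorescence within 5 deviations, no agonist response on first addition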;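 note: peak minus trough fluorescence over baseline after final BAM8-22 challenge near maximal dose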
RGS4 pot = RGS4 potentiation or activation; HEK293 M3R/inducible RGS4, carbachol calcium flux Fluo4; stronger effect = lower value; B-score at 10 µM; actives 0.92% (n = 310,000); AID 463111;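 active = B-score of the integrated calcium signal more than 4 SD below the library mean, with starting fluorescence not abnormally high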;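 note: negative B-score means reduced calcium response which marks RGS4 activation or potentiation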
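System – HEK293 FlpIn-TREx cells, stable M3R, doxycycline-inducible RGS4 · Reagent – ECmax carbachol challenge · Times – compound preincubation 20 min at room temperature before agonist · Technique – Fluo4 fluorescence kinetic imaging of calcium · Measure – B score of integrated Fluo4 ratio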
RGS4 inh valid = validation of RGS4 inhibitors | shares compounds with RGS4 block | HEK293 M3R/RGS4, carbachol calcium Fluo-4 fluorescence; carbachol added at its EC20; 0 = buffer wells, 100 = carbachol control | calcium response, % at 10 µM | actives 65% (n = 1,700);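 active = duplicate-averaged calcium response above the buffer-only control mean plus 5 SD of those controls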;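 note: integrated fluorescence ratio F max minus min over baseline F0; higher response in RGS4-induced cells means RGS4 inhibition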
RGS4 uninduced = counter-screen for RGS4 inhibitors: effect in non-induced cells. shares compounds with RGS4 block. HEK293 M3R non-induced, carbachol calcium Fluo-4; submaximal (EC20) carbachol stimulus; buffer wells 0%, carbachol control wells 100%. activity (percent), % at 10 µM. actives 20% (n = 1,900). AID 493000; call rule not given here;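 note: RGS4 induction absent so cells express M3R without RGS4; higher means more calcium signal and flags a non-specific hit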
M3R basal Ca ctr = second counter-screen for RGS4 inhibitors: non-induced cells without carbachol. actives 22% (n = 1,900). shares compounds with RGS4 block. calcium response (agonist-mode artifact), % at 10 µM. HEK293 M3R/RGS4 non-induced, Fluo-4 calcium, no carbachol; normalised: buffer wells 0%, carbachol wells 100%;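 active = duplicate-averaged calcium rise in uninduced cells above buffer wells' mean plus 5 SD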
Active calls of the source: *.

`CCOC(=O)[C@@H]1[C@H]2COc3ccc(Br)cc3[C@@H]2N2C(=O)N(c3ccc(Br)cc3)C(=O)[C@]12C` gave RGS4 block inactive, MrgX1 PAM inactive, MrgX1 agonist inactive, MrgX1 antagonist inactive and RGS4 pot inactive.
For O=C(Cn1cnc2ccccc2c1=O)c1cccs1 the results were RGS4 block inactive, MrgX1 PAM inactive, MrgX1 agonist inactive, MrgX1 antagonist inactive and RGS4 pot inactive.
For NC(=O)C1CCN(c2ncnc3c(-c4ccccc4)nsc23)CC1 the results were RGS4 block inactive, MrgX1 PAM inactive, MrgX1 agonist inactive, MrgX1 antagonist inactive and RGS4 pot inactive.
`Cc1ncc(CO)c(/C=N/NC(=O)c2cc3c(s2)CCCC3)c1O` gave RGS4 block 7.2*, MrgX1 PAM inactive, MrgX1 agonist inactive, MrgX1 antagonist inactive, RGS4 pot inactive, RGS4 inh valid 102%*, RGS4 uninduced 78%* and M3R basal Ca ctr 35%*.
Cc1ccc(NC(=O)C2=C(c3ccccc3)S(=O)(=O)CCS2(=O)=O)cc1 was read as RGS4 block 15*, MrgX1 PAM inactive, MrgX1 agonist inactive, MrgX1 antagonist inactive, RGS4 pot inactive, RGS4 inh valid 28%*, RGS4 uninduced inactive and M3R basal Ca ctr 16%*.
O=C(Nc1ccc(Cl)cn1)c1ccc([N+](=O)[O-])o1 was read as RGS4 block inactive and RGS4 pot inactive.
`CS(=O)(=O)N(CC(=O)NCCSCc1ccccc1)c1ccccc1F` gave RGS4 block inactive, MrgX1 PAM inactive, MrgX1 agonist inactive, MrgX1 antagonist inactive and RGS4 pot inactive.
For CN(C)S(=O)(=O)c1ccc(NC(=O)CN2CCCc3ccccc32)cc1 the results were RGS4 block inactive, MrgX1 PAM inactive, MrgX1 agonist inactive, MrgX1 antagonist inactive and RGS4 pot inactive.
Screening O=C(COc1ccc([N+](=O)[O-])cc1)NCCC1=CCCCC1 returned RGS4 block 5*, MrgX1 PAM inactive, MrgX1 agonist inactive, MrgX1 antagonist inactive, RGS4 pot inactive, RGS4 inh valid inactive, RGS4 uninduced inactive and M3R basal Ca ctr inactive.
Screening C[n+]1cccc(C2C(C#N)=C(N)Oc3c2ccc2ccccc32)c1 (stereo not given) returned RGS4 block inactive, MrgX1 PAM inactive, MrgX1 agonist inactive, MrgX1 antagonist inactive and RGS4 pot inactive.
CC1(C)CC1C(=O)Nc1ccc([N+](=O)[O-])cc1Br (stereo not given) was read as RGS4 block inactive, MrgX1 PAM inactive, MrgX1 agonist inactive, MrgX1 antagonist inactive and RGS4 pot inactive.
`O=C(/C=C/NNC(=O)c1ccccc1)c1ccccc1` gave RGS4 block inactive, MrgX1 PAM inactive, MrgX1 agonist inactive, MrgX1 antagonist inactive, RGS4 pot inactive, RGS4 uninduced inactive and M3R basal Ca ctr inactive.
Screening COc1cccc(NC(=O)C(OC(=O)c2ccc([N+](=O)[O-])o2)c2ccccc2)c1 (stereo not given) returned RGS4 block inactive, MrgX1 PAM inactive, MrgX1 agonist inactive, MrgX1 antagonist inactive and RGS4 pot inactive.
Cc1cc(NC(=O)c2ccc(N3C(=O)C4C5C=CC(C5)C4C3=O)cc2)no1 (stereo not given) was read as RGS4 block inactive, MrgX1 PAM inactive, MrgX1 agonist inactive, MrgX1 antagonist inactive and RGS4 pot inactive.

Bioassay records: PubChem, Johns Hopkins Ion Channel Center
